# In PubChem BioAssay AID463209 (The Scripps Research Institute Molecular Screening Center, 2010):
# Activity calls are given as the source filed them.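 How the source made its calls: active means parasite growth inhibition of at least 50% in red blood cells; inactive means the rest.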
# Tested on: P. falciparum 3D7 in RBCs, 3H-hypoxanthine incorporation, 48 h
# Assay: P. falciparum growth inhibition in erythrocytes, late-stage follow-up, P. falciparum M1AAP inhibitor project, cell-based, radiolabel readout, RBCs (AID 463209)
# Conditions: at 10 µM; active compounds read high
# Outline: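 System: Plasmodium falciparum clone 3D7 in human red blood cells; Medium: hypoxanthine-free RPMI medium with 10% serum; Compound dosing: 10 µM single dose; Incubation: 48 h compound exposure at 37 °C, 5% O2/5% CO2/90% N2; Detection: 3H beta counting after harvest; Controls: uninfected RBC background wells and DMSO-treated infected wells; Repeats: 6–9 replicates.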
row,Compound,inhibition
1,O=C(O)CCC(=O)N1N=C(c2c(-c3ccccc3)c3cc(Cl)ccc3[nH]c2=O)CC1c1ccco1 (stereo not drawn),0% (inactive)
2,O=C1N=c2ccccc2=C1c1sc(=S)n(NC(=O)c2ccccc2)c1O,6% (inactive)
3,O=C(NCCC1=CCCCC1)C1CCN(S(=O)(=O)c2ccc(Br)s2)CC1,0% (inactive)
4,CC(=O)N1N=C(c2c(O)n(C)c(=O)n(C)c2=O)CC1c1ccccc1 (stereo not drawn),2% (inactive)
5,O=C(NCc1ccco1)C1CCCN(S(=O)(=O)c2cccc3nonc23)C1 (stereo not drawn),0% (inactive)
6,O=C(Nn1c(C2CCC2)nc2ccccc2c1=O)c1cccs1,8% (inactive)
7,O=C1N=c2ccccc2=C1c1sc(=S)n(NC(=O)c2cccc(O)c2)c1O,0% (inactive)
8,O=C(NCc1cccc(F)c1)C1CCN(S(=O)(=O)Cc2ccccc2)CC1,15% (inactive)
9,O=C1/C(=C/c2cccs2)SC(=S)N1NS(=O)(=O)c1ccccc1,1% (inactive)
10,COc1ccc(OC)c(/C=C2\SC(=S)N(C(C(=O)O)c3ccccc3)C2=O)c1 (stereo not drawn),3% (inactive)
11,COc1ccc(C2CC(c3c(-c4ccccc4)c4cc(Cl)ccc4[nH]c3=O)=NN2C(=O)CCC(=O)O)cc1 (stereo not drawn),0% (inactive)
12,COc1ccccc1-c1nc2ccccc2c(=O)n1NC(=O)c1cccs1,4% (inactive)
13,O=C(O)CCC(=O)N1N=C(c2c(-c3ccccc3)c3cc(Cl)ccc3[nH]c2=O)CC1c1cccs1 (stereo not drawn),0% (inactive)
